In ChEMBL document CHEMBL1128295 (J Med Chem, 1995):
“And” between values parts separate entries of the source, which are not always exact repeats. Equal values may be shown once. The source made the active and inactive calls. The calls are words filed in the database; no cut-off is given here.

Tests used:
[1] = target: Histamine H1 receptor (Cavia porcellus) (UniProt P31389); assay: Contractile effect on isolated guinea pig ileal segments is a measure of H1 (histamine) receptor agonistic activity relative to histamine.; format: functional
[2] = target: Histamine H1 receptor (Cavia porcellus) (UniProt P31389); assay: H1-Histamine receptor agonism on guinea pig ileum as intrinsic activity given as 1.0 with respect to histamine (paired 't'test; p>0.05).; format: functional, tissue-based
[3] = target: Histamine H1 receptor (Cavia porcellus) (UniProt P31389); assay: The H1 receptor-mediated nature of the ileum contractionhas been verified by competition experiments with the H1 receptor antagonist mepyramine; format: functional, tissue-based
[4] = target: Histamine H2 receptor (Cavia porcellus) (UniProt P47747); assay: Histamine H2 receptor agonism activity was determined on the isolated Guinea pig Atrium was determined as Intrinsic activity with respect to Histamine; format: functional
How it was run: (§1)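 Spontaneously beating guinea pig right atrium, isometric, resting force 5 mN, (R,S)-metoprolol 300 nM present throughout.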

[5] = target: Histamine H1 receptor (Cavia porcellus) (UniProt P31389); assay: Contractile effect on isolated guinea pig ileal segments by H1 (histamine) receptor agonism.; format: functional
[6] = target: Histamine H1 receptor (Cavia porcellus) (UniProt P31389); assay: Contractile effect on isolated guinea pig aorta is a measure of H1 (histamine) receptor agonistic activity relative to histamine; format: functional, tissue-based
How it was run: (§2)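 Endothelium-denuded 4–6 mm guinea pig thoracic aortic rings, isometric (preload 10 mN), modified Krebs-Henseleit, 37 °C, 95% O2/5% CO2. […] Cumulative curves with 30 μM corticosterone, 100 μM cimetidine, 0.1 μM (R,S)-propranolol and phentolamine present.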

[7] = target: Histamine H1 receptor (Cavia porcellus) (UniProt P31389); assay: H1-Histamine receptor agonism on Guinea pig aorta was evaluated as Intrinsic activity given as 1.0 with respect to histamine (paired 't'test;p>0.05) (SEM 0.01-0.12); format: functional, tissue-based; how it was run: as §2
[8] = target: Histamine H2 receptor (Cavia porcellus) (UniProt P47747); assay: Histamine H2 receptor agonism activity was determined on the isolated Guinea pig Atrium was determined as pD'2; format: functional; how it was run: as §1
[9] = target: Histamine H1 receptor (Cavia porcellus) (UniProt P31389); assay: Contractile effects on guinea pig aorta as histamine H1 receptor agonism; format: functional, tissue-based; how it was run: as §2
[10] = target: Histamine H1 receptor (Cavia porcellus) (UniProt P31389); assay: H1-Histamine receptor agonism on Guinea pig aorta was evaluated as Intrinsic activity given as 1.0 with respect to histamine (paired 't'test;p>0.05); format: functional, tissue-based; how it was run: as §2
[11] = target: Histamine H1 receptor (Cavia porcellus) (UniProt P31389); assay: Contractile effects of compound on the guinea pig aorta as a measure of histamine H1 receptor agonism; f - effect could be antagonized with 1 pM mepyramine added to the bath solution when a plateau was reached.; format: functional, tissue-based; details: filed as agonist, in the assay text read “1 µM mepyramine” for “1 pM mepyramine”; how it was run: as §2
[12] = target: Histamine H1 receptor (Cavia porcellus) (UniProt P31389); assay: The H1 receptor-mediated nature of the ileum contractionhas been verified by competition experiments with the H1 receptor antagonist mepyramine; O=effect could be antagonized with 1 uM Mepyramine added to the bath solution when a plateau was re; format: functional, tissue-based
[13] = target: Histamine H1 receptor (Cavia porcellus) (UniProt P31389); assay: H1-Histamine receptor agonism on Guinea pig aorta was evaluated as Intrinsic activity given as 1.0 with respect to histamine (paired 't'test;p>0.05)(SEM 0.01-0.12); format: functional, tissue-based
[14] = target: Histamine H1 receptor (Cavia porcellus) (UniProt P31389); assay: H1-Histamine receptor agonism on Guinea pig aorta was evaluated as Intrinsic activity given as 1.0 with respect to histamine (paired 't'test;p>0.05) (SEM0.03-0.18); format: functional, tissue-based; how it was run: as §2
[15] = target: Histamine H1 receptor (Cavia porcellus) (UniProt P31389); assay: The H1 receptor-mediated nature of the ileum contractionhas been verified by competition experiments with the H1 receptor antagonist mepyramine;O=effect could be antagonized with 1 uM Mepyramine added to the bath solution when a plateau was rea; format: functional, tissue-based
[16] = species: Cavia porcellus; assay: Relative activity with respect to Histamine on guinea pig ileum..; format: functional
How it was run: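 Guinea pig ileum segments (either sex), 1.5 cm, mounted isotonically under 5 mN preload in Tyrode solution with 0.1 μM atropine, 95% O2/5% CO2 gassed, 37 °C. […] Potency is read from graphically analysed concentration–effect curves as geometric means.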

[17] = target: Histamine H1 receptor (Mus musculus) (UniProt P70174); assay: In vivo binding of H1 receptor Agonists measured by binding of [3H]mepyramine to Mouse cerebral cortex at the dosage of ( 100 mg/kg(no. of mice treated= 3 ); details: at 100 mg/kg
[18] = target: Histamine H1 receptor (Mus musculus) (UniProt P70174); assay: In vivo binding of H1 receptor Agonists measured by binding of [3H]mepyramine to Mouse cerebral cortex at the dosage of ( 10 mg/kg(no. of mice treated=5 ); details: at 10 mg/kg
[19] = target: Histamine H1 receptor (Mus musculus) (UniProt P70174); assay: In vivo binding of H1 receptor Agonists measured by binding of [3H]mepyramine to Mouse cerebral cortex at the dosage of ( 3 mg/kg(no. of mice treated=5 ); details: at 3 mg/kg
[20] = target: Histamine H1 receptor (Mus musculus) (UniProt P70174); assay: In vivo binding of H1 receptor Agonists measured by binding of [3H]-Mepyramine to Mouse cerebral cortex at the dosage of ( 300 mg/kg(no. of mice treated= 3 ); details: at 300 mg/kg
[21] = target: Histamine H1 receptor (Mus musculus) (UniProt P70174); assay: In vivo binding of H1 receptor Agonists measured by binding of [3H]mepyramine to Mouse cerebral cortex at the dosage of ( 30 mg/kg(no. of mice treated= 5 ); details: at 30 mg/kg

Sequence of Histamine H1 receptor (Cavia porcellus) (P31389 whole entry): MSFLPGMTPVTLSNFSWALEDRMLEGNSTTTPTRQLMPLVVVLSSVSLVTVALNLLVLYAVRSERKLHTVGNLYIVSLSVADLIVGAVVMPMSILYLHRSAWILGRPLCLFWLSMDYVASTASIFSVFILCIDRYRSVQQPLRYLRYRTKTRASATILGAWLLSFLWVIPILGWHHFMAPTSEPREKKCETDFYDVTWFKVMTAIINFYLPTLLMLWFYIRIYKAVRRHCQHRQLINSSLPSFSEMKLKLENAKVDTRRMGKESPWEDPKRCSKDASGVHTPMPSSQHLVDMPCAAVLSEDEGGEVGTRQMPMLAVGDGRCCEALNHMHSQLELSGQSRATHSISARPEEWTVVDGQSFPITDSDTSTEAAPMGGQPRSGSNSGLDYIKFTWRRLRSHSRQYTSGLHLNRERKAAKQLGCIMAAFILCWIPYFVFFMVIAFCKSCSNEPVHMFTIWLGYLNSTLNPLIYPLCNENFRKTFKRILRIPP
Sequence of Histamine H2 receptor (Cavia porcellus) (P47747 whole entry): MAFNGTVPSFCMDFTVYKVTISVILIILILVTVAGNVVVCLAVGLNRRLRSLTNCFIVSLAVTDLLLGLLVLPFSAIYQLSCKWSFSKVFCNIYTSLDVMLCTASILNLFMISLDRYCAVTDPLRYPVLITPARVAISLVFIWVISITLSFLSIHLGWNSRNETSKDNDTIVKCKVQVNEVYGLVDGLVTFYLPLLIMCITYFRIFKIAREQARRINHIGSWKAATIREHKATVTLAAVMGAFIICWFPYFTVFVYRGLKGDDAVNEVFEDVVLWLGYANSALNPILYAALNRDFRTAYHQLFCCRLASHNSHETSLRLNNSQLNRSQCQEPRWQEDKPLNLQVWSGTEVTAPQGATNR
Sequence of Histamine H1 receptor (Mus musculus) (P70174 whole entry, looked up): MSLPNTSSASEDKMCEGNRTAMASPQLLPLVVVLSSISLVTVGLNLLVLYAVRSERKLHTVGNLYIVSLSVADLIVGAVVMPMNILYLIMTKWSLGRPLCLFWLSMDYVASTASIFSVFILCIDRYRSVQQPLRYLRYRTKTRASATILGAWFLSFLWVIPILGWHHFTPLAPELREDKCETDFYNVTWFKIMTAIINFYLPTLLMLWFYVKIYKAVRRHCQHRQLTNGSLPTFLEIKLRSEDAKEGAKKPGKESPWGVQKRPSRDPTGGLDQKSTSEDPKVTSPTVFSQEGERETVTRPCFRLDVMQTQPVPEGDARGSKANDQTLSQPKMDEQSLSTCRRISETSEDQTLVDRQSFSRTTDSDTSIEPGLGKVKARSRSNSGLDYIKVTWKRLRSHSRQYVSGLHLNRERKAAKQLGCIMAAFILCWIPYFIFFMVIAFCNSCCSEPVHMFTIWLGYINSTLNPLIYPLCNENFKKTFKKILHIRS

Structure (SMILES) | Relative activity [1] | Intrinsic activity [2] | pKb [3] | pD2 [5] | Relative activity [6] | other results
NCCc1c[nH]c(-c2cccc(F)c2)n1 | 87% | – | – | – | – | –
NCCc1c[nH]c(-c2cc3ccccc3c3ccccc23)n1 | – | 0 | 4.73 | – | – | –
NCCc1c[nH]c(-c2ccco2)n1 | 47% | 1 | 9.16 | 6.37 | 23% | Intrinsic activity [4]: 0.36; Intrinsic activity [7]: 0.47; pD'2 [8]: < 3; pKb [9]: 9.28
Cc1ncc(CCN)[nH]1 | 15% | – | – | – | – | –
NCCc1c[nH]c(Cc2ccc(C(F)(F)F)cc2)n1 | – | 0 | – | – | – | PkB [3]: 4.53
CNCCc1ccccn1 | 8% | – | – | – | – | –
NCCc1c[nH]c(-c2cccc(OC(F)(F)F)c2)n1 | 54% | 1 | 8.92 | 6.43 | – | –
NCCc1c[nH]c(-c2ccccc2)n1 | 10% and 31% | 1 | 8.87 | 6.2 | 19% | Intrinsic activity [4]: 0.2; Intrinsic activity [10]: 0.86; pD'2 [8]: < 3; pKb [9]: 9.1
NCCc1c[nH]c(-c2cccc(Cl)c2)n1 | 81% | – | – | – | – | –
NCCc1c[nH]c(Cc2cccc(Cl)c2)n1 | 2% | 0.76 | 8.81 | 4.88 | 0.4% | pKb [11]: Agonist; Intrinsic activity [10]: 0.51
NCCc1c[nH]c(-c2cccc(Br)c2)n1 | – | 1 | – | – | – | Intrinsic activity [4]: 0; Intrinsic activity [10]: 0.64
NCCc1c[nH]c(-c2ccc3ccccc3c2)n1 | 1% | 0.24 | – | 4.85 | – | pKb [12]: Active
NCCc1c[nH]c(Cc2ccccc2C(F)(F)F)n1 | – | 0 | 3.55 | – | – | –
NCCc1c[nH]c(-c2ccc[nH]2)n1 | 14% | 0.93 | 9.03 | 5.86 | 12% | Intrinsic activity [13]: 0.74; pKb [9]: 9.27
NCCc1c[nH]c(-c2cccs2)n1 | 46% | 1 | 8.93 | 6.36 | 12% | Intrinsic activity [4]: 0.25; pD'2 [8]: < 3; pKb [9]: 8.83; Intrinsic activity [14]: 0.5
NCCc1c[nH]c(-c2ccsc2)n1 | 66% | 1 | 9.13 | 6.52 | 19% | Intrinsic activity [4]: 0.13; pD'2 [8]: < 3; Intrinsic activity [13]: 0.43; pKb [9]: 9.01

Structure (SMILES) | Relative activity [1] | Intrinsic activity [2] | pKb [3] | pD2 [5] | Relative activity [6] | other results
NCCc1c[nH]c(-c2ccc(C(F)(F)F)cc2)n1 | < 1% | 0.24 | – | 4.6 | – | pKb [15]: Active
NCCc1c[nH]c(Cc2ccsc2)n1 | 4% | 1 | 8.97 | 5.26 | 0.9% | pKb [11]: Agonist; Intrinsic activity [10]: 0.4
NCCc1c[nH]c(Cc2ccccc2Cl)n1 | 3% | 0.54 | 8.91 | 5.11 | 0.2% | pKb [11]: Agonist; Intrinsic activity [10]: 0.38
COc1cccc(-c2nc(CCN)c[nH]2)c1 | 40% | – | – | – | – | –
NCCc1c[nH]c(-c2cccc(I)c2)n1 | 96% | 1 | 9.28 | 6.68 | 47% | Intrinsic activity [4]: 0; Intrinsic activity [10]: 0.49; pD'2 [8]: 3.76; pKb [9]: 9.13
NCCc1c[nH]cn1 | – | – | 9.09 | 6.7 | – | Intrinsic activity [4]: 1; Intrinsic activity [10]: 1.06
NCCc1c[nH]c(-c2ccccc2C(F)(F)F)n1 | < 1% | 0.26 | – | 4.47 | – | pKb [15]: Active
Cc1cccc(-c2nc(CCN)c[nH]2)c1 | 15% | 1 | 9.04 | 5.87 | – | –
NCCc1c[nH]c(Cc2cccc(C(F)(F)F)c2)n1 | < 1% | 0.28 | – | 4.57 | – | pKb [12]: Active
NCCc1c[nH]c(Cc2cccs2)n1 | 3% | 1 | 8.92 | 5.09 | 0.8% | pKb [11]: Agonist; Intrinsic activity [13]: 0.45
NCCc1nccs1 | 45% | 1 | 9.17 | 6.36 | 18% | Intrinsic activity [10]: 1.02; pKb [9]: 9.02; Relative activity [16]: 20%
NCCc1c[nH]c(-c2cccc(C(F)(F)F)c2)n1 | 128% | 1 | 9.14 | 6.81 | 94% | Intrinsic activity [4]: 0; Intrinsic activity [10]: 0.8; Control [17]: 112%; Control [18]: 122%; pD'2 [8]: 3.48; Control [19]: 101%; pKb [9]: 9.04; Control [20]: 129%; Control [21]: 98%
NCCc1c[nH]c(-c2csc(Br)c2)n1 | 26% | 1 | 9.04 | 6.11 | 11% | Intrinsic activity [13]: 0.6; pKb [9]: 8.63
NCCc1c[nH]c(-c2cncc(Br)c2)n1 | 70% | 1 | 9.03 | 6.54 | – | –
NCCc1c[nH]c(C(F)(F)F)n1 | 7% | 1 | 9.19 | 5.57 | – | Intrinsic activity [4]: 0.55
